Screens deposited in PubChem BioAssay by several laboratories.
TDP2 absorb: TDP2 (human) inhibition, absorbance primary screen | recombinant TDP2, T5PNP hydrolysis, p-nitrophenol absorbance 415 nm | inhibition, % at 12.8 µM | 370,000 compounds, 0.34% hits;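 active = inhibition above the mean of all tested compounds plus 3 SD, set per campaign, cut at about 25% in these data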
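Incubation: 2 h at 37 °C; Test system: recombinant human TDP2; Quantity: enzyme 120 nM; Read-out basis: percent inhibition; Medium: 50 mM Tris-HCl pH 7.5 with Mg2+, KCl, DTT, BSA; Repeats: single replicate; Compound: 12.8 µM single point, 1% DMSO; Signal: epi absorbance; Reagent: 5 mM T5PNP chromogenic substrate; Benchmarks: no-enzyme high, DMSO-plus-enzyme low.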
PAD4 FP inh: inhibitors of human PAD4; recombinant PAD4, RCA probe fluorescence polarization; inhibition, % at 6.36 µM; 330,000 compounds, 0.41% hits;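 active = percent inhibition above a cutoff equal to the mean of all tested compounds plus 3 SD, cut at about 15% in these data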
Apaf-1 inh: human Apaf-1 inhibition; O14727; reconstituted apoptosome caspase-3 activity, DEVD-Rh110 fluorescence; inhibition, % at 20 µM; 330,000 compounds, 0.71% hits; active = inhibition of at least 40% at 20 µM
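detection = Rh110 fluorescence intensity | test system = biochemical Apaf-1 apoptosome reconstitution | also added = cytochrome c and DEVD-Rh110 substrate | schedule = 30 min plus 50 min, RT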
SIAE inh: inhibitors of human sialic acid acetylesterase SIAE. Q9HAT2. SIAE FP-Rh probe binding, fluorescence polarization. inhibition, % at 9.66 µM. 370,000 compounds, 0.69% hits. AID 1053197;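 active = inhibition above a cutoff: mean of compounds within the control limits plus 3 SD of those, cut at about 17% in these data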
Target sequence (Q9HAT2 whole entry, looked up): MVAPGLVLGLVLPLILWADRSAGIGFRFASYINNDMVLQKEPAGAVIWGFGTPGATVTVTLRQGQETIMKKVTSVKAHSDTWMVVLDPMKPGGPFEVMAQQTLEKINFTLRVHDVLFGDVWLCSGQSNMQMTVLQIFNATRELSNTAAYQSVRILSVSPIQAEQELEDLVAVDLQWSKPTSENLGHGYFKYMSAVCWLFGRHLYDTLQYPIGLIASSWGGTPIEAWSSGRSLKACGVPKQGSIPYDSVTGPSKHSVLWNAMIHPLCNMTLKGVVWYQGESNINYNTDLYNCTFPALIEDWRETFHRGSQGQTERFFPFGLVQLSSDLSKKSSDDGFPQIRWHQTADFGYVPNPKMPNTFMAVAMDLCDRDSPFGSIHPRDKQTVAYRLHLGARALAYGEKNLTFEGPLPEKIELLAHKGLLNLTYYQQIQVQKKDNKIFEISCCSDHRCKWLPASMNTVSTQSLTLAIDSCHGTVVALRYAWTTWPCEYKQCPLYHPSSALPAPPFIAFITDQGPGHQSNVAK
TCR CD3 inh: human TCR-CD3 binding inhibition; TAMRA-labeled TCR probe fluorescence, biochemical; inhibition, % at 9.4 µM; 360,000 compounds, 0.37% hits; in the data active = inhibition above about 19%;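 note: recombinant mutant TCR 2C K166C tagged with TAMRA read by polarization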
GSTO1 counter: counter-screen for RBBP9 inhibitors: inhibitors of human GSTO1; recombinant GSTO1, activity-based probe fluorescence polarization; inhibition, % at 5.96 µM; 300,000 compounds, 1.1% hits;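 active = inhibition above the campaign mean inhibition plus 3 SD, cut at about 35% in these data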
SIAE confirm: human SIAE inhibition, confirmation; shares compounds with SIAE inh; SIAE FP-Rh activity-based probe, fluorescence polarization; inhibition, % at 9.66 µM; 2,300 compounds, 13% hits;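 active = mean inhibition of the replicates above the hit cutoff set in the primary screen, cut at about 17% in these data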;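 note: inhibitors lower polarization as more probe stays unbound to SIAE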
Numbers stand for hits; - = inactive; . = not tested or not shown. Most compounds without a hit are left out; they make up all but 2.4% or so of the library.

SMILES | TDP2 absorb | PAD4 FP inh | Apaf-1 inh | SIAE inh | TCR CD3 inh | GSTO1 counter | SIAE confirm
CN1Cc2c(N3CCOCC3)nc3sc(C#N)c(N)c3c2CC1(C)C | - | - | - | 19.9 | - | - | -
COc1ccc(C(=O)Nc2ccc(S(=O)(=O)N3CCCCC3)cc2)cc1OC | - | - | - | - | - | - | .
CC(C)(C)N(NC(=O)Nc1ccc(Cl)cc1)C(=O)c1ccccc1 | - | - | - | 17 | - | - | -
COc1ccc(N2CCN(C(=O)CN(c3ccccc3)S(C)(=O)=O)CC2)cc1 | - | - | - | 20 | - | - | -
CCOC(=O)c1c(-c2ccc(OC)cc2)csc1NC(=O)CNCc1ccco1 | . | - | - | . | . | - | .
O=C(COC(=O)/C=C/c1cccs1)Nc1nc(-c2cccc(Br)c2)cs1 | - | - | - | 30 | - | - | -
Oc1ccc(N=Nc2ccc3c(c2)OCCO3)c2cccnc12 | - | - | - | 20.4 | - | - | -
CC1CCC/C(=N/NC(=O)c2ccccc2-n2cccc2)C1 (stereo not given) | - | - | - | 42.4 | - | - | -
O=C(COC(=O)CCSc1ccc(F)cc1)NCc1ccc(F)cc1 | - | - | - | - | - | . | .
O=C(NCc1ccc(F)cc1)c1ccc(S(=O)(=O)Nc2cccc(C(F)(F)F)c2)cc1 | - | - | - | - | - | - | .
Nc1cc(N)cc(-c2nc3ccccc3o2)c1 | - | - | - | 25.4 | - | - | -
S=C(NCc1ccccc1)Nc1ccc2ccccc2c1 | - | . | - | - | - | . | .
CCOc1ccc(/C=N/NC(=O)c2cc3c(OC)cc(OC)c(OC)c3[nH]2)cc1 | - | - | - | 31 | - | - | 17
CN(C)c1cc(-c2ccc(C#N)cc2)oc(=O)c1Cl | - | - | - | - | - | - | .
CN(C)c1ccc(NC(=O)C(=O)C2C(=O)Nc3ccccc32)cc1 (stereo not given) | - | - | - | - | - | - | .
CCOc1ccc(C2C(C(=O)OC)=CN(C(C)c3ccccc3)C=C2C(=O)OC)cc1 (stereo not given) | - | - | - | 18 | - | - | -
O=C(CNC(=O)c1ccccc1O)N/N=C/c1cc(Br)ccc1OC(=O)/C=C/c1ccco1 | - | - | - | - | - | - | .
O=C(OC12CCCN(C1)/C(=C/c1ccc(Cl)cc1)C2)C1CCCCC1 (stereo not given) | - | . | . | 18 | . | . | -
Cc1ccc(S(=O)(=O)N2CCCC2CNC(=O)c2ccccc2)cc1 (stereo not given) | - | - | - | 22 | - | - | -
C=CCSc1nnc(-c2nnc(SCC=C)n2-c2ccccc2)n1-c1ccccc1 | - | - | - | - | - | - | .
CC(C)(C)OC(=O)N1Cc2ccccc2C[C@H]1C(=O)N1CCC[C@H]1C(=O)O | - | - | - | - | - | - | .
N#CC1=C(N)Oc2n[nH]c(-c3cccs3)c2C1c1ccccc1C(=O)O (stereo not given) | - | - | - | - | - | - | .
COc1ccc(C(=O)OCC(=O)c2ccc(CNC(C)=O)s2)cc1 | - | - | - | 24.0 | - | . | -
CC(=O)c1cccc(S(=O)(=O)N2CCC(C(=O)Oc3ccc(-c4nnco4)cc3)CC2)c1 | - | - | - | 22 | - | . | -
CCn1c(-c2cccn(Cc3ccc(Cl)cc3Cl)c2=O)n[nH]c1=S | - | - | - | - | - | - | .
SMILES | TDP2 absorb | PAD4 FP inh | Apaf-1 inh | SIAE inh | TCR CD3 inh | GSTO1 counter | SIAE confirm
COc1cc(/C=N/Nc2nc(-c3ccc(S(=O)(=O)N(C)C)cc3)cs2)ccc1O | - | - | - | 17.2 | - | - | -
C=CCC(O)(CC=C)CNC(=O)C1CCC(=O)N(CCCc2ccccc2)C1 (stereo not given) | - | - | - | - | - | - | .
O=[N+]([O-])c1ccc(O)c(-c2nc(-c3ccccc3)c(-c3cccs3)[nH]2)c1 | - | - | - | 17.1 | - | - | -
O=C(c1cc(-c2ccco2)nc2ccccc12)N1CCN(Cc2ccccc2)CC1 | - | - | - | - | - | . | .
N#Cc1ccc(/C=C2\CC3(OC(=O)C4CCCC4)CCCN2C3)cc1 (stereo not given) | - | . | . | 23 | . | . | -
CCOC(=O)C1CCN(C(=O)Cc2cccc3ccccc23)CC1 | - | - | - | - | - | - | .
O=C(CSc1nnc(CN2CCOCC2)n1-c1ccc(Cl)cc1)Nc1cc(Cl)ccc1O | - | - | - | 27 | - | - | -
